System: Sprague Dawley rats
Assay: Antiinflammatory activity, carrageenan hind paw edema method
Type: in vivo
Conditions: rat, oral, equivalent to 20 mg/kg
How it was run: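 Sprague Dawley rats (100-200 g), six per group (3 male, 3 female). Test compound given orally in 1% sodium CMC suspension, equivalent to 20 mg/kg; controls received 1% CMC only. After 30 min, 0.1 ml 1% w/v carrageenan in normal saline injected into the right hind paw plantar surface. Paw volume measured by plethysmometer before dosing and at 0.5, 1, 2, 4 and 6 h. %inhibition = (1−Vt/Vc)×100, using mean relative volume change.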

CCc1cccc2c3c([nH]c12)C(CC)(CC(=O)O)OCC3 (racemic) [EC, (RS)-2-(1,8-Diethyl-4,9-dihydro-3H-pyrano[3,4-b]indol-1-yl) acetic acid]
Antiinflammatory activity (6 h) Inhibition of edema (%): 81.9%

From publication PMC3831721 (Indian Journal of Pharmaceutical Sciences, 2013)
